M1 antag: antagonists of rat M1 muscarinic receptor | P08482 | AID 628 | 64,000 tested, 3.4% active | CHO-M1 cells, Fluo-4 calcium, ACh EC80 antagonist mode; active compounds read low | B-score at 10 µM;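 active means calcium fluorescence response, raw or row-and-column corrected B-score, differing from the plate sample mean either way at a set confidence level, mostly lower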
Target sequence (P08482 whole entry, looked up): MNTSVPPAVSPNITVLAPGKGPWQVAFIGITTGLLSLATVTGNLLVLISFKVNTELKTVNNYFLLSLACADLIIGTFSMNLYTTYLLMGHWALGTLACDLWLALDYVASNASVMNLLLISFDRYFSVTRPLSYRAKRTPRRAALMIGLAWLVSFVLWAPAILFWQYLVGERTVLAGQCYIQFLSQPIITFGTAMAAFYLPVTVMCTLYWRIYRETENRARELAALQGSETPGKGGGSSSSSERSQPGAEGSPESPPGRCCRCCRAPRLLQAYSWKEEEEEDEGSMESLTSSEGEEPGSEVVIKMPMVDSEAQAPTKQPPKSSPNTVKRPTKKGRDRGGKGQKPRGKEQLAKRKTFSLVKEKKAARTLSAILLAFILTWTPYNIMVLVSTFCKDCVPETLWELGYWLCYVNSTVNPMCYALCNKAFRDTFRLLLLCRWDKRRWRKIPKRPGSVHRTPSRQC
mHtt clearance: mutant huntingtin protein clearance; AID 853; 47,000 tested, 0.42% active; HeLa Exon1htt(103Q)mCFP, aggregate imaging; zero = plate's median compound well; inhibition, % at 1.5 µM;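 active means inhibition of aggregate fluorescence above about 70%, also judged a hit by eye on the cell image, limit read from the data, passing the limit was not always enough; inconclusive means no rule stated for this call; inactive means not judged a hit on image review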;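 further: cells exposed to compound for three days before fixation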
Jurkat tox 60K: cytotoxicity toward Jurkat cells | inhibition, % at 4 µM | 56,000 tested, 1.2% active | Jurkat E6.1 viability, ATP luminescence, 48 h | AID 463;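 active means inhibition above the mean inhibition of all tested compounds plus 3 SD, cut at about 28% in these data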
M1 agonist: M1 muscarinic receptor agonism; CHO-M1 cells, Fluo-4 calcium fluorescence, agonist mode; active compounds read high; B-score at 10 µM; 64,000 tested, 3% active;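 active means fluorescence rise, raw or as B-score row- and column-corrected plate score, outside the 99.7% band of its plate's samples, either direction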
HEK293 NFkB inh: lowers PMA/ionomycin-induced NF-kB signal in HEK293 cells. HEK-293 NF-kB luciferase reporter, luminescence. inhibition, % at 3 µM. 62,000 tested, 0.21% active;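 active means inhibition above the mean of all tested compounds plus 3 SD, cut at about 40% in these data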;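 further: 0% = stimulated DMSO wells and 100% = 10 µM reference inhibitor 5653914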
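System – HEK-293 cells with stable firefly luciferase reporter driven by four HIV NF-kB elements · Doses – one dose, 3 µM · Schedule – 1 h compound pre-incubation, 16 h PMA/ionomycin at 37 °C · Technique – luminescence from luciferase substrate reagent · Measure – percent inhibition normalized per plate to DMSO and reference-inhibitor controls · Replicates – tested once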
D1 mod: D1 dopamine receptor (human) allosteric modulation | P21728 | HEK293 D1, CRE-luciferase, dopamine EC30 potentiation; actives deviate in either direction | B-score at 10 µM | 58,000 tested, 5.9% active;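 active means luminescence count or its row- and column-corrected plate score outside the 99.7% band of the plate's sample wells, on either side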
* marks the source's active call; other numbers are inactive results. Only some compounds are listed: those with a hit (about 9.5% of all), similar ones and a draw of the others.

`O=C(COc1ccc([N+](=O)[O-])cc1)NN=C1CCCC1` gave mHtt clearance -16.
Cc1cc(C)c2ccc(N)nc2c1O was read as M1 antag -0.035, Jurkat tox 60K 44*, M1 agonist 0.32, HEK293 NFkB inh 12 and D1 mod -0.46.
For CCn1c2ccccc2c2nnc(SCN3C(=O)c4ccccc4C3=O)nc21 the results were M1 antag -0.34, Jurkat tox 60K 4, M1 agonist -1.1, HEK293 NFkB inh 12 and D1 mod 9.5*.
Screening CCn1c(CNC(=O)c2cccs2)nnc1SCC(=O)Nc1ccc(Cl)cc1 returned mHtt clearance 38.
`Clc1cccc(-c2ccc(/C=N/n3cnnc3)o2)c1` gave M1 antag 0.0013, Jurkat tox 60K -6, M1 agonist -0.59, HEK293 NFkB inh 14 and D1 mod -5.1*.
CCc1ccc(CNc2ccc(O)cc2)cc1 was read as M1 antag -0.19, Jurkat tox 60K 38*, M1 agonist -0.21, HEK293 NFkB inh 0 and D1 mod -0.78.
Screening Cc1cc(C)cc(NS(=O)(=O)c2ccc3[nH]cc(C(=O)NCc4ccco4)c(=O)c3c2)c1 returned M1 antag 0.36, mHtt clearance -27, Jurkat tox 60K 48*, M1 agonist -1.4, HEK293 NFkB inh 18 and D1 mod -0.44.
`O=C(Nc1ccc(Cc2ccc(NC(=O)N3CCOCC3)cc2)cc1)N1CCOCC1` gave M1 antag 0.11, Jurkat tox 60K -2, M1 agonist 0.00087, HEK293 NFkB inh 8 and D1 mod 0.6.
For COc1cc(NS(=O)(=O)c2ccc(NC(C)=O)cc2)nc(OC)n1 the results were mHtt clearance 6.
Screening Cc1ccc(-n2nnnc2SCC(=O)c2cc(C)n(-c3cc(C)on3)c2C)cc1 returned M1 antag 0.82*, mHtt clearance -16, Jurkat tox 60K 7, M1 agonist 0.97, HEK293 NFkB inh 18 and D1 mod -0.87.
Screening CCn1c(=N)c(C(=O)OC)cc2c(=O)n3ccccc3nc21 returned M1 antag 0.21, Jurkat tox 60K -2, M1 agonist 4.8*, HEK293 NFkB inh 13 and D1 mod 0.013.
Screening CN(C)c1ccccc1C(=O)c1ccccc1N(C)C returned M1 antag 0.12, Jurkat tox 60K 88*, M1 agonist 0.66, HEK293 NFkB inh 12 and D1 mod -0.62.
CN1C(=O)c2c(sc3c2CC(C)(C)SC3)N2CCN=C12 was read as M1 antag -1.1, Jurkat tox 60K 2, M1 agonist 0.21, HEK293 NFkB inh 17 and D1 mod 0.12.
COc1ccc(NS(=O)(=O)c2cccc(C(=O)O)c2)cc1 was read as M1 antag 0.15, mHtt clearance 8, Jurkat tox 60K -2, M1 agonist -0.19 and HEK293 NFkB inh 14.
For Cc1cc(C)nc(SCC(=O)Nc2ccc(Br)cn2)n1 the results were M1 antag 0.047, Jurkat tox 60K -6, M1 agonist 0.25 and HEK293 NFkB inh 20.
For CC1(C)Cc2nc3oc4c(NCc5ccccc5)ncnc4c3cc2CO1 the results were Jurkat tox 60K 4, HEK293 NFkB inh 16 and D1 mod 0.2.
Screening Cc1csc2nc(=O)c3ccccc3n12 returned M1 antag 0.4, mHtt clearance -24, Jurkat tox 60K 5, M1 agonist -0.65, HEK293 NFkB inh 10 and D1 mod 0.12.
`CC1CC(C)CN(S(=O)(=O)c2ccc(C(=O)Nc3nnc(-c4cccs4)o3)cc2)C1` (centres undefined) gave M1 antag -0.67, Jurkat tox 60K 44*, M1 agonist 0.28, HEK293 NFkB inh 22 and D1 mod 0.33.
